Results as given in ChEMBL document CHEMBL4387722.

Tests used:
[1] = test system: Mycobacterium tuberculosis; experiment: Antitubercular activity against Mycobacterium tuberculosis H37Rv after 5 days; assay type: functional, organism-based; conditions: 120 h
[2] = Selectivity ratio of IC50 for inhibition of human HSP60 expressed in Escherichia coli Rosetta 2(DE3)/human HSP10 expressed in Rosetta 2(DE3) pLysS cells to IC50 for inhibition of Escherichia coli GroEL expressed in Escherichia coli DH5alpha/Escherichia coli GroES expressed in Escherichia coli BL21 (DE3)
In short: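 Ratio of IC50s from two analogous chaperonin-mediated refolding assays: human HSP60/10 and E. coli GroEL/ES each refold denatured malate dehydrogenase (dMDH). Refolding is followed through the recovered MDH enzymatic activity in a coupled read-out. IC50s come from dose-response testing. GroEL subunits are at 700 nM in the GroEL/ES assay.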

[3] = target: T1, Tyrosine-protein phosphatase non-receptor type 5 (Homo sapiens, UniProt P54829); experiment: Inhibition of human PTPN5 expressed in Escherichia coli Rosetta 2 (DE3) using pNPP as substrate after 45 mins by spectrophotometric method
T1 sequence (P54829 whole entry): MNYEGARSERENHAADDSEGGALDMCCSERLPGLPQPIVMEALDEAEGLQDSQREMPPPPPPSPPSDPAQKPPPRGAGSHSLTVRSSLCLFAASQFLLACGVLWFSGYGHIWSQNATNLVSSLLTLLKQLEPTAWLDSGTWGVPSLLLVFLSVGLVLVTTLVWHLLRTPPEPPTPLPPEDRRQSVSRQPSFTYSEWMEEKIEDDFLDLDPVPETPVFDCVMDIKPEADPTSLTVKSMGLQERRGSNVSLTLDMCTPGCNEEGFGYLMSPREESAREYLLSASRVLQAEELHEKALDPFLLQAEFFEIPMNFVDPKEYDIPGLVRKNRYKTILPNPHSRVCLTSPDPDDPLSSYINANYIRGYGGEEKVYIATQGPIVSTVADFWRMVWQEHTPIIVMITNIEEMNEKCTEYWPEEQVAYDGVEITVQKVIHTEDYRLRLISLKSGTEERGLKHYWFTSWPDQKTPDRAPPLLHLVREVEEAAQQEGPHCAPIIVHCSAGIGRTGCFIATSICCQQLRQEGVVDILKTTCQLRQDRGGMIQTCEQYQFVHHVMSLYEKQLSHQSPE

[4] = target: T2, Phosphotyrosine protein phosphatase (Mycobacterium tuberculosis, UniProt A0A045ISB3); experiment: Inhibition of Mycobacterium tuberculosis His-tagged PtpB expressed in Escherichia coli Rosetta 2 (DE3) using pNPP as substrate after 30 mins by spectrophotometric method
T2 sequence (A0A045ISB3 whole entry): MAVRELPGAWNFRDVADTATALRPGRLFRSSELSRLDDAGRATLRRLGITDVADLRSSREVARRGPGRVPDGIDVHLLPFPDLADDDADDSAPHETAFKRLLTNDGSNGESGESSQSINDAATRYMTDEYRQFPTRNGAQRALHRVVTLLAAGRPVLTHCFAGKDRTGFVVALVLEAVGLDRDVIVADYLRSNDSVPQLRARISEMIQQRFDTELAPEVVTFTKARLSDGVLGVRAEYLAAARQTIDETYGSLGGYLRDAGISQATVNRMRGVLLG

[5] = target: T3, Tyrosine-protein phosphatase non-receptor type 2 (Homo sapiens, UniProt P17706); experiment: Inhibition of human PTPN2 expressed in Escherichia coli Rosetta 2 (DE3) using pNPP as substrate after 45 mins by spectrophotometric method
T3 sequence (P17706 whole entry): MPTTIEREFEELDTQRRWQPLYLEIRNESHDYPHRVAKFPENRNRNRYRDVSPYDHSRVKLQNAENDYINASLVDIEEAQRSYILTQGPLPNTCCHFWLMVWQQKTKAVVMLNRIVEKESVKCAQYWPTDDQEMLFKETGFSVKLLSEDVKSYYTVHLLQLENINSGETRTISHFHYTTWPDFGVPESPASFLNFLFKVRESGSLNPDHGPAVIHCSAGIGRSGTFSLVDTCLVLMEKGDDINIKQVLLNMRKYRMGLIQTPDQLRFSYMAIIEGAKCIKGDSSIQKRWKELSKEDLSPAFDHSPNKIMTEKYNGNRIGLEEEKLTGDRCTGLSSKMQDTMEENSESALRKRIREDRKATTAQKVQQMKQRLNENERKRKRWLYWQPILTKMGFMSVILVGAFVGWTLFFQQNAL

[6] = test system: Mycobacterium tuberculosis; experiment: Antitubercular activity against Mycobacterium tuberculosis H37Rv after 5 days at 200 uM relative to control; assay type: functional; conditions: 120 h
In short: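 M. tuberculosis grown in liquid culture with compound at a fixed 200 μM for 5 days. Growth inhibition expressed as percent of control.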

[7] = target: T4, Tyrosine-protein phosphatase non-receptor type 1 (Homo sapiens, UniProt P18031); experiment: Inhibition of human PTPN1 expressed in Escherichia coli Rosetta 2 (DE3) using pNPP as substrate after 45 mins by spectrophotometric method
T4 sequence (P18031 whole entry): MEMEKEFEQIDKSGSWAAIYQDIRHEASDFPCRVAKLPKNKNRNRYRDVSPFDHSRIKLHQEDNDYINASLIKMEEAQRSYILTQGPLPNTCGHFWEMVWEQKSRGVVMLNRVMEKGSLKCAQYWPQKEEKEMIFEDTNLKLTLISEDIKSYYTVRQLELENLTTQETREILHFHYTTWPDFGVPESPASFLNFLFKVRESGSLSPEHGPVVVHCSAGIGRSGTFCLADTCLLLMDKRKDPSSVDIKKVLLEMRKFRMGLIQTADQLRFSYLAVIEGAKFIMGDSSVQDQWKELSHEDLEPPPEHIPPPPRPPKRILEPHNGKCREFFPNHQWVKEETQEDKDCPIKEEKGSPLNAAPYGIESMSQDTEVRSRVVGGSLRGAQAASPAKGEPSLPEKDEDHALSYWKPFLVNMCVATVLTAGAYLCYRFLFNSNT

HSP60/HSP10 = HSP60/HSP10 (Homo sapiens, UniProt P10809); experiment: Inhibition of human HSP60 expressed in Escherichia coli Rosetta 2(DE3)/human HSP10 expressed in Escherichia coli Rosetta 2(DE3) pLysS cells assessed as reduction in HSP60/HSP10-mediated denatured pig heart mitochondrial MDH refolding by measuring MDH enzyme activity using sodium mesoxalate as substrate after 40 to 60 mins by spectrometric analysis
Sequence of HSP60/HSP10 (P10809 whole entry): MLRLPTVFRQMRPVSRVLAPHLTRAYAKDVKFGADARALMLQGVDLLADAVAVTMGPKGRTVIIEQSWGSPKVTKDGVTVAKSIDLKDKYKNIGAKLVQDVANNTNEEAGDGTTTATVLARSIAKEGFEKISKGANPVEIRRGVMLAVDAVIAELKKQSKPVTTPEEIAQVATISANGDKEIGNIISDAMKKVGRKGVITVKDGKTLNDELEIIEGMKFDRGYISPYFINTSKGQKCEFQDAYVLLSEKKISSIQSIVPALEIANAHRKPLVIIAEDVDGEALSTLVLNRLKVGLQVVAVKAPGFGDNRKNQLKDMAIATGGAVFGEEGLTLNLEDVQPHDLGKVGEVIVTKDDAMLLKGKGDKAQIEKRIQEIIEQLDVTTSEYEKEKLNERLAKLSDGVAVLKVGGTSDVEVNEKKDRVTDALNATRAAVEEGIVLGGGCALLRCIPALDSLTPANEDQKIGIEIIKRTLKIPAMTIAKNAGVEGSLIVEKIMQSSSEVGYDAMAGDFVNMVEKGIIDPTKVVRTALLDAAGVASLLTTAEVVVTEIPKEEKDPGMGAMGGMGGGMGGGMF
Sequence of HSP60/HSP10 (P61604 whole entry, further chain): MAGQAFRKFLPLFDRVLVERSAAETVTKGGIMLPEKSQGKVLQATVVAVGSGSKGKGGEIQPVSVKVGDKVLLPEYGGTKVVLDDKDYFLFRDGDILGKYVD

[8] = Selectivity index, ratio of IC50 for human PTPN1 to IC50 for Mycobacterium tuberculosis PtpB
E. coli GroEL/ES = E. coli GroEL/ES (Escherichia coli, UniProt P0A6F5); experiment: Inhibition of Escherichia coli GroEL expressed in Escherichia coliDH5alpha/Escherichia coli GroES expressed in Escherichia coli BL21 (DE3) assessed as reduction in GroEL/GroES-mediated denatured pig heart mitochondrial MDH refolding by measuring MDH enzyme activity using sodium mesoxalate as substrate after 20 to 40 mins by spectrometric analysis
Sequence of E. coli GroEL/ES (P0A6F5 whole entry, looked up): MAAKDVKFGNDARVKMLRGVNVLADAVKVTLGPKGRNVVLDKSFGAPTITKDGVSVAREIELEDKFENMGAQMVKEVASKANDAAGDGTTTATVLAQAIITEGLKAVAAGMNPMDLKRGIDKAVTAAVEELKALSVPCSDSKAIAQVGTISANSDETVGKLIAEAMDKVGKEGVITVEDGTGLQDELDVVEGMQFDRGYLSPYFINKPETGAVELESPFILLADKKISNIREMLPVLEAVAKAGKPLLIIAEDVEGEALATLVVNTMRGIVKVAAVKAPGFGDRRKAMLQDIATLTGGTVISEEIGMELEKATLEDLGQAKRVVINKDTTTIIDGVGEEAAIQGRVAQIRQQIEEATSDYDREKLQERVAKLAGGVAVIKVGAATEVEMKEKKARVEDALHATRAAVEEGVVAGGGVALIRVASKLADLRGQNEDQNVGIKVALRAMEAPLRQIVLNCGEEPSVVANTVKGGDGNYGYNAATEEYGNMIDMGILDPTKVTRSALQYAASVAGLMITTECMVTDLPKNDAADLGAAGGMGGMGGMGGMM

SMILES | EC50 [1] [µM] | Ratio IC50 [2] | IC50 [3] [µM] | IC50 [4] [µM] | IC50 [5] [µM] | inhibition at 200 µM [6] [%] | IC50 [7] [µM] | IC50 (HSP60/HSP10) [µM] | Ratio IC50 [8] | IC50 (E. coli GroEL/ES) [µM]
O=S(=O)(Nc1ccc(-c2nc3cc(NS(=O)(=O)c4ccccc4)ccc3o2)cc1)c1ccccc1 | 28 | 20 | 23 | 18 | 29 to 31 | 76 | 24 | 80 | 1.3 | 4
O=S(=O)(Nc1ccc2oc(-c3ccc(NS(=O)(=O)c4ccc(Cl)s4)cc3)nc2c1)c1cccs1 | 36 | 2.3 | 23 | 5.1 | 31 | 52 | 13 | 9.1 | 2.5 | 4
CS(=O)(=O)Nc1ccc(-c2nc3cc(NS(=O)(=O)c4ccc(Cl)s4)ccc3o2)cc1 | 66 | 3.1 | 52 | 37 | 95 | 74 | 52 | 43 | 1.4 | 14
N#Cc1ccc(S(=O)(=O)Nc2ccc(-c3nc4cc(NS(=O)(=O)c5ccc(C#N)cc5)ccc4o3)cc2)cc1 | 43 | 1.4 | 27 | 12 | 35 | 95 | 37 | 49 | 2.3 | 35
O=S(=O)(Nc1ccc(-c2nc3cc(NS(=O)(=O)c4ccccc4O)ccc3o2)cc1)c1ccccc1O | 63 | 2.3 | 25 | 2.3 | 39 | 79 | 23 | 18 | 10 | 7.7
O=S(=O)(Nc1ccc(-c2nc3cc(NS(=O)(=O)c4cccs4)ccc3o2)cc1)c1cccs1 | 34 | 7.3 | 33 | 12 | 41 | 59 | 31 | 40 | 2.6 | 5.5
O=S(=O)(Nc1ccc2oc(-c3ccc(NS(=O)(=O)c4cccc5nonc45)cc3)nc2c1)c1ccc(Cl)s1 | 58 | 1.4 | 24 | 5.9 | 28 | 46 | 15 | 13 | 2.5 | 9.3
